Data published in ChEMBL document CHEMBL1158012, “Sapinofuranones A and B, two new 2(3H)-dihydrofuranones produced by sphaeropsis sapinea, a common pathogen of conifers” (J Nat Prod, 1999).

Experiments:
Format in all cases: organism-based
Details in all cases: in vivo
[1] = test system: Hesperocyparis macrocarpa; assay: Phytotoxicity against Cupressus macrocarpa var. lambertiana assessed as browning of twigs at 0.1 to 0.2 mg/ml after 96 hrs
Outline: (§1)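 Severed cypress or pine twig cuttings were placed in 3 mL of test solution at 0.1-0.2 mg/mL for 96 h, then moved to distilled water. They were kept in a growth chamber at 23 °C, 60% relative humidity and low light. Symptoms were scored over 21 days.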

Solanum lycopersicum [2] = assay: Phytotoxicity against Lycopersicon esculatum L var. Marmande assessed as appearance of epinasty on petioles at 0.05 to 0.1 mg/ml after 48 hrs
Outline: (§2)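 Tomato (var. Marmande) seedlings were grown at 25 °C, 70-80% relative humidity and a 12 h photoperiod. Cuttings from 21-day-old seedlings were placed in 3 mL of solution at 0.05-0.1 mg/mL for 48 h, then moved to distilled water. Epinasty and browning were scored over 2 days.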

Cupressus sempervirens [3] = assay: Phytotoxicity against Cupressus sempervirens var. pyramidalis assessed as sapwood stain like symptoms on seedlings at 0.1 to 0.2 mg/ml after 96 hrs
Outline: (§3)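 A 0.1 mg/mL solution was injected into the cortical tissue 25 cm from the apex of 3-year-old cypress or 2-year-old pine seedlings. Stain, needle and blight symptoms were then scored.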

Pinus halepensis [4] = assay: Phytotoxicity against Pinus halepensis L assessed as appearance of severe needles on seedlings at 0.1 to 0.2 mg/ml after 96 hrs; outline: as §3
[5] = test system: Hesperocyparis macrocarpa; assay: Phytotoxicity against Cupressus macrocarpa var. lambertiana assessed as sapwood stain like symptoms on seedlings at 0.1 to 0.2 mg/ml after 96 hrs; outline: as §3
Pinus radiata [6] = assay: Phytotoxicity against Pinus radiata L assessed as yellowing of twigs at 0.1 to 0.2 mg/ml after 96 hrs; outline: as §1
Solanum lycopersicum [7] = assay: Phytotoxicity against Lycopersicon esculatum L var. Marmande assessed as browning of petioles and leaves at 0.05 to 0.1 mg/ml after 48 hrs; outline: as §2
Pinus halepensis [8] = assay: Phytotoxicity against Pinus halepensis L assessed as yellowing of twigs at 0.1 to 0.2 mg/ml after 96 hrs; outline: as §1
Hesperocyparis arizonica [9] = assay: Phytotoxicity against Cupressus arizonica assessed as sapwood stain like symptoms on seedlings at 0.1 to 0.2 mg/ml after 96 hrs; outline: as §3
Hesperocyparis arizonica [10] = assay: Phytotoxicity against Cupressus arizonica assessed as browning of twigs at 0.1 to 0.2 mg/ml after 96 hrs; outline: as §1
Pinus radiata [11] = assay: Phytotoxicity against Pinus radiata L assessed as appearance of severe needles on seedlings at 0.1 to 0.2 mg/ml after 96 hrs; outline: as §3
Cupressus sempervirens [12] = assay: Phytotoxicity against Cupressus sempervirens var. pyramidalis assessed as browning of twigs at 0.1 to 0.2 mg/ml after 96 hrs; outline: as §1

Measured: Activity

C/C=C/C=C\[C@H](O)[C@H]1CCC(=O)O1 [SAPINOFURANONE A]
Toxic: all assays above

C/C=C/C=C\[C@@H](O)[C@H]1CCC(=O)O1 [SAPINOFURANONE B]
Toxic: all assays above
